Measured values as given in ChEMBL document CHEMBL5357022, “Fluorinated Isoindolinone-Based Glucosylceramide Synthase Inhibitors with Low Human Dose Projections” (ACS Med Chem Lett, 2024).

How the values were obtained:
[1] = […] clearance in Beagle dog at 1 mg/kg, po in 30% captisol formulation or 0.5 mg/kg, iv measured after 24 hrs; assay type: ADME, organism-based, Canis lupus familiaris; conditions: in vivo
Procedure, shortened: (§1)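 Beagle dogs were given 0.5 mg/kg IV in DMSO/PEG400/H2O 20/60/20 at 0.5 mL/kg, and 1 mg/kg PO in 30% Captisol at 2 mL/kg. Sampling ran to a 24 h end point.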

[2] = Oral bioavailability in Wistar Han rat at 4 mg/kg measured after 24 hrs; assay type: ADME, organism-based; conditions: in vivo
Procedure, shortened: (§2)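 Wistar Han rat PK study with a 24 h end point, using an oral dose of 4 mg/kg.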

[3] = Clearance in Wistar Han rat at 4 mg/kg, po measured after 24 hrs; assay type: ADME, organism-based; conditions: in vivo; procedure, shortened: as §2
PXR (NR1I2) = biological target: T1, PXR (NR1I2) (Homo sapiens, UniProt O75469); test: Activation of PXR (unknown origin) assessed as maximal efficacy relative to control; assay type: toxicity
T1 sequence (O75469 whole entry): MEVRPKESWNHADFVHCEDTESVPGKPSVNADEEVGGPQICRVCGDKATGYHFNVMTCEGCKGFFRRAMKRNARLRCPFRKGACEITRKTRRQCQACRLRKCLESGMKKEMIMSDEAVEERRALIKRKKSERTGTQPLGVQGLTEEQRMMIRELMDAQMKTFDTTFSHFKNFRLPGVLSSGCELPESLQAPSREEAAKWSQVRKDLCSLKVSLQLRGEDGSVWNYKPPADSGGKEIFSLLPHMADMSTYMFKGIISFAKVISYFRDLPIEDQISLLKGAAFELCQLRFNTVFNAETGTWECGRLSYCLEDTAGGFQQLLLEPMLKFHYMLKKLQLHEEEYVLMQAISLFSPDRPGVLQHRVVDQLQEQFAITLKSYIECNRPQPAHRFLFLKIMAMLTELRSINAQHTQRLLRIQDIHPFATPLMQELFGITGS

[4] = Unbound volume of distribution in Beagle dog at 1 mg/kg, po in 30% captisol formulation or 0.5 mg/kg, iv measured after 24 hrs; assay type: ADME, organism-based, Canis lupus familiaris; conditions: in vivo; procedure, shortened: as §1
[5] = Metabolic stability in human hepatocytes assessed as intrinsic clearance; assay type: ADME, cell-based, Hepatocyte; conditions: read-out: CLH
[6] = Plasma protein binding in human assessed as unbound fraction; assay type: ADME, cell-free
[7] = Plasma protein binding in rat assessed as unbound fraction; assay type: ADME, cell-free
[8] = MRT in Wistar Han rat at 4 mg/kg, po measured after 24 hrs; assay type: ADME, organism-based; conditions: in vivo; procedure, shortened: as §2
[9] = Plasma protein binding in dog assessed as unbound fraction; assay type: ADME, cell-free, Canis lupus familiaris
[10] = Unbound volume of distribution in Wistar Han rat at 4 mg/kg, po measured after 24 hrs; assay type: ADME, organism-based; conditions: in vivo; procedure, shortened: as §2
[11] = Intrinsic clearance in Wistar Han rat at 4 mg/kg, po measured after 24 hrs; assay type: ADME, organism-based; conditions: in vivo; procedure, shortened: as §2
[12] = Oral bioavailability in Beagle dog at 1 mg/kg in 30% captisol formulation measured after 24 hrs; assay type: ADME, organism-based, Canis lupus familiaris; conditions: in vivo; procedure, shortened: as §1
[13] = MRT in Beagle dog at 1 mg/kg, po in 30% captisol formulation or 0.5 mg/kg, iv measured after 24 hrs; assay type: ADME, organism-based, Canis lupus familiaris; conditions: in vivo; procedure, shortened: as §1
[14] = biological target: T2, Nuclear receptor subfamily 1 group I member 2 (Homo sapiens, UniProt O75469); test: Activation of PXR (unknown origin); assay type: toxicity
T2 sequence (O75469 whole entry): T1 sequence (O75469 whole entry)

[15] = Intrinsic clearance in Wistar Han rat at 5 mg/kg, po or 2 mg/kg, iv measured after 24 hrs; assay type: ADME, organism-based; conditions: in vivo
Procedure, shortened: (§3)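 Wistar Han rats were dosed IV at 2 mg/kg in DMSO/PEG400/H2O 20/60/20 at 1 mL/kg, and PO at 5 mg/kg in PEG400/Tween80/H2O 40/10/50 at 2 mL/kg. Sampling ran to a 24 h end point.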

[16] = Oral bioavailability in Beagle dog at 1 mg/kg in 10% tween 80 formulation measured after 24 hrs; assay type: ADME, organism-based, Canis lupus familiaris; conditions: in vivo
Procedure, shortened: (§4)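 Beagle dogs were given 0.5 mg/kg IV in DMSO/PEG400/H2O 20/60/20 at 0.5 mL/kg, and 1 mg/kg PO in a 10% Tween 80 formulation. Sampling ran to a 24 h end point.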

[17] = Unbound volume of distribution in Wistar Han rat at 5 mg/kg, po or 2 mg/kg, iv measured after 24 hrs; assay type: ADME, organism-based; conditions: in vivo; procedure, shortened: as §3
[18] = MRT in Beagle dog at 1 mg/kg, po in 10% tween 80 formulation or 0.5 mg/kg, iv measured after 24 hrs; assay type: ADME, organism-based, Canis lupus familiaris; conditions: in vivo; procedure, shortened: as §4
[19] = Oral bioavailability in Wistar Han rat at 5 mg/kg measured after 24 hrs; assay type: ADME, organism-based; conditions: in vivo; procedure, shortened: as §3
[20] = Octanol-water partition coefficient, logD of the compound; assay type: physicochemical
[21] = MRT in Wistar Han rat at 5 mg/kg, po or 2 mg/kg, iv measured after 24 hrs; assay type: ADME, organism-based; conditions: in vivo; procedure, shortened: as §3
[22] = Unbound brain-to-plasma concentration ratio in rat; assay type: ADME; conditions: read-out: K(p,uu,brain)
[23] = Unbound volume of distribution in Beagle dog at 1 mg/kg, po in 10% tween 80 formulation or 0.5 mg/kg, iv measured after 24 hrs; assay type: ADME, organism-based, Canis lupus familiaris; conditions: in vivo; procedure, shortened: as §4
[24] = […] clearance in Beagle dog at 1 mg/kg, po in 10% tween 80 formulation or 0.5 mg/kg, iv measured after 24 hrs; assay type: ADME, organism-based, Canis lupus familiaris; conditions: in vivo; procedure, shortened: as §4
[25] = MRT in rat; assay type: ADME; conditions: in vivo

Row | Compound | CL [1] [mL/min/kg] | Vdu [4] [L/kg] | CLint scaled [5] [mL/min/kg] | fraction unbound [6] | fraction unbound [7] | fraction unbound [9] | bioavailability [12] [%] | MRT [13] [h] | CL [15] [mL/min/kg] | Vdu [17] [L/kg] | bioavailability [19] [%] | MRT [21] [h] | Kp uu [22] | Emax (PXR (NR1I2)) [%] | EC50 [14] [µM] | further results
1 | Cc1nnc(-c2ccc(-c3ccc(F)c4c3C(=O)N([C@H](C3CC3)C(C)(C)O)C4)cc2)o1 | – | – | – | – | – | – | – | – | – | – | – | – | – | 97 | 8.9 | –
2 | CN1Cc2cc(-c3cccc4c3C(=O)N([C@H](C3CC3)C(C)(C)O)C4)ccc2C1=O | – | – | – | – | – | – | – | – | – | – | – | – | – | 11 | > 30 | –
3 | CCOc1ccccc1C(=O)Nc1cccc2c1C(=O)N(CC1CC1)C2 | – | – | – | – | – | – | – | – | – | – | – | – | – | 81 | 4.3 | MRT [25]: 1.4 h
4 | Cc1nnc(-c2ccc(-c3c(F)cc(F)c4c3C(=O)N([C@H](C3CC3)C(C)(C)O)C4)cc2)o1 | – | – | – | – | – | – | – | – | – | – | – | – | – | 100 | 4.6 | –
5 | Cc1nnc(-c2ccc(-c3c(F)ccc4c3C(=O)N([C@H](C3CC3)C(C)(C)O)C4)cc2)o1 | – | – | – | – | – | – | – | – | – | – | – | – | – | 100 | 5.2 | –
6 | Cc1nnc(-c2ccc(-c3c(F)cc(F)c4c3C(=O)N([C@@H](C(C)(C)O)C(F)(F)F)C4)cc2)o1 | – | – | – | – | – | – | – | – | – | – | – | – | – | 100 | 14 | –

The next lines start with results.

Row | CL [1] [mL/min/kg] | Vdu [4] [L/kg] | CLint scaled [5] [mL/min/kg] | fraction unbound [6] | fraction unbound [7] | fraction unbound [9] | bioavailability [12] [%] | MRT [13] [h] | CL [15] [mL/min/kg] | Vdu [17] [L/kg] | bioavailability [19] [%] | MRT [21] [h] | Kp uu [22] | Compound | Emax (PXR (NR1I2)) [%] | EC50 [14] [µM] | further results
7 | 21 | 12 | 19 | 0.046 | 0.026 | 0.2 | 100 | 10 | – | – | – | – | – | Cc1nnc(-c2ccc(-c3cc(F)cc4c3C(=O)N([C@H](C3CC3)C(C)(C)O)C4)cc2)o1 | 75 | 25 | bioavailability [2]: 38%; CL/F [3]: 3 mL/min/kg; MRT [8]: 2.3 h; Vdu [10]: 16 L/kg; CL [11]: 120 mL/min/kg
8 | – | – | 15 | 0.032 | 0.013 | 0.1 | – | – | 211 | 36 | 100 | 3 | 0.5 | Cc1nnc(-c2ccc(-c3cccc4c3C(=O)N([C@H](C3CC3)C(C)(C)O)C4)cc2)o1 | 89 | 29 | bioavailability [16]: 81%; MRT [18]: 8.6 h; logD [20]: 2.3; Vdu [23]: 9.9 L/kg; CL [24]: 13 mL/min/kg
9 | 11 | 7.1 | 33 | 0.098 | 0.038 | 0.2 | 75 | 10 | 30 | 10 | 36 | 5.7 | 0.2 | Cc1nnc(-c2ccc(-c3c(F)c(F)cc4c3C(=O)N([C@H](C3CC3)C(C)(C)O)C4)cc2)o1 | 100 | 6.1 | –
10 | 23 | 14 | 4.5 | 0.067 | 0.037 | 0.11 | 79 | 11 | 30 | 18 | 83 | 9.9 | 0.4 | Cc1nnc(-c2ccc(-c3c(F)c(F)cc4c3C(=O)N([C@@H](C(C)(C)O)C(F)(F)F)C4)cc2)o1 | 80 | 12 | logD [20]: 2.7
11 | 17 | 17 | 13 | 0.05 | 0.021 | 0.14 | 64 | 11 | 169 | 36 | 57 | 3.7 | 0.1 | Cc1nnc(-c2ccc(-c3cc(F)c(F)c4c3C(=O)N([C@H](C3CC3)C(C)(C)O)C4)cc2)o1 | – | – | –
